According to ChEMBL document CHEMBL4229460, “Design and biological evaluation of novel hybrids of 1, 5-diarylpyrazole and Chrysin for selective COX-2 inhibition” (Bioorg Med Chem, 2018):

Tests used:
Assay type in all cases: functional
HeLa [1] = assay: Induction of apoptosis in human HeLa cells assessed as necrotic cells at 5 uM after 24 hrs by Annexin-V-FITC/propidium iodide staining based flow cytometry (reference value: 0.242 to 1.12%)
Outline: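 HeLa cells in DMEM with 10% FBS, penicillin/streptomycin, 37 °C, 5% CO₂; seeded 2 × 10⁵ cells/well in six-well plates, treated at 0, 1.25, 2.5, 5 and 10 μM for 24 h, or at 5 μM for 12, 24, 36 or 48 h. Cells trypsinized, washed in ice-cold PBS, stained in binding buffer with Annexin V-FITC and PI for 10 min in the dark, then analyzed by flow cytometry.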

HeLa [2] = assay: Induction of apoptosis in human HeLa cells assessed as late apoptotic cells at 5 uM after 36 hrs by Annexin-V-FITC/propidium iodide staining based flow cytometry (reference value: 2.57%)
Outline: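 HeLa seeded at 2 × 10⁵ cells/well. Dose series was 0, 1.25, 2.5, 5 and 10 μM for 24 h; time course was 5 μM for 12, 24, 36 or 48 h. Trypsinized and washed in ice-cold PBS, then stained in binding buffer with Annexin V-FITC and PI for 10 min in the dark. Flow cytometry scored early (Annexin⁺/PI⁻) and late (Annexin⁺/PI⁺) apoptotic cells.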

HeLa [3] = assay: Cell cycle arrest in human HeLa cells assessed as accumulation at G1 phase at 10 uM after 24 hrs by propidium iodide staining based flow cytometry (reference value: 55.51%)

COc1ccc(-c2cc(COC(=O)COc3cc(O)c4c(=O)cc(-c5ccccc5)oc4c3)nn2-c2ccc(C)cc2)cc1
Activity (HeLa [1]): 0.073 - 0.427% | Activity (HeLa [2]): 7.82% | Activity (HeLa [3]): 76.02%
